The values below come from PMC4418331 (Journal of Clinical Pharmacology, 2015).

The nature of data set [1]: Safety and tolerability assessments. It counts as in vivo, human (postmenopausal women with T2D). To be noted: for Increase in serum amylase concentration / Increase in serum lipase concentration: mean ± SD. Put shortly: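 Test compound given subcutaneously once weekly, escalated 0.25 mg for 4 weeks, 0.5 mg for 4 weeks, then 1.0 mg for 5 weeks. A combined oral contraceptive was given once daily for 8 days before escalation and again during the final week. The investigator recorded AEs, both observed and spontaneously reported, with severity graded and relation assessed. Amylase and lipase were measured as change from baseline to end of treatment and to follow-up (5 weeks after last dose), mean ± SD.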

The conditions of data set [2]: cited from earlier work.
Data set [3] concerns dipeptidyl peptidase-4 (DPP-4). As to conditions: in words; native GLP-1 ref 1; semaglutide ref 12; cited from earlier work.
[4] abbreviates: baseline to end of semaglutide treatment.

In turn, `CC[C@H](C)[C@H](NC(=O)[C@H](Cc1ccccc1)NC(=O)[C@H](CCC(=O)O)NC(=O)[C@H](CCCCNC(=O)COCCOCCNC(=O)COCCOCCNC(=O)CC[C@H](NC(=O)CCCCCCCCCCCCCCCCC(=O)O)C(=O)O)NC(=O)[C@H](C)NC(=O)[C@H](C)NC(=O)[C@H](CCC(N)=O)NC(=O)CNC(=O)[C@H](CCC(=O)O)NC(=O)[C@H](CC(C)C)NC(=O)[C@H](Cc1ccc(O)cc1)NC(=O)[C@H](CO)NC(=O)[C@H](CO)NC(=O)[C@@H](NC(=O)[C@H](CC(=O)O)NC(=O)[C@H](CO)NC(=O)[C@@H](NC(=O)[C@H](Cc1ccccc1)NC(=O)[C@@H](NC(=O)CNC(=O)[C@H](CCC(=O)O)NC(=O)C(C)(C)NC(=O)[C@@H](N)Cc1cnc[nH]1)[C@@H](C)O)[C@@H](C)O)C(C)C)C(=O)N[C@@H](C)C(=O)N[C@@H](Cc1c[nH]c2ccccc12)C(=O)N[C@@H](CC(C)C)C(=O)N[C@H](C(=O)N[C@@H](CCCNC(=N)N)C(=O)NCC(=O)N[C@@H](CCCNC(=N)N)C(=O)NCC(=O)O)C(C)C` [semaglutide] displayed a Subjects reporting diarrhea in data set [1] (6 subjects, all mild or moderate) of 14%. Besides, the “Severe hypoglycemia (ADA classification)” value in data set [1] (FPG at study site and self-measured at home) is “no cases of severe hypoglycemia were reported”. Moreover, in data set [1] (setting [4]), the “Increase in serum amylase concentration” value is 1.5 ± 15.3 U/L and the “Increase in serum lipase concentration” value is on record as 9.4 ± 24.3 U/L. Moreover, in data set [1] (baseline to follow-up), the “Increase in serum amylase concentration” value turned out to be 7.0 ± 14.1 U/L and the “Increase in serum lipase concentration” value is 10.7 ± 32.6 U/L. Further, in data set [1] (in vivo), the Antisemaglutide antibodies result is given as “No antisemaglutide antibodies were detected in any subject”; the “Changes in ECG or safety laboratory parameters, including calcitonin” value is on record as “No clinically meaningful changes were observed”; the Pancreatitis result is “No cases of pancreatitis were reported”; the “Serum amylase values ≥3x ULN” value is “No value was ≥3x ULN”. In addition, in data set [1] (min, max: 0.01, 95.6), the “Duration of nausea episodes, median” value amounted to 3.9 days. In addition, in data set [1] (s.c. injection), the Injection-site reactions entry was “no injection-site reactions were reported”. Besides, the “Subjects reporting TEAEs” value in data set [1] (whole study (oral contraceptive and semaglutide periods), 38 of 43 subjects) worked out at 88%. The “Serious AEs” value in data set [1] (whole study, n = 43) is recorded as “No serious AEs were reported”. The “Reported t1/2” value in data set [2] was 155 to 184 h. In data set [3], the “Degradation by dipeptidyl peptidase-4 (DPP-4)” value is reported as “less susceptible to degradation by DPP-4”.
As to “Glucagon-like peptide-1 [native GLP-1, reference compound]”, in data set [2] (in words), the “Half-life (t1/2)” value was “very short”. In data set [3], the “Degradation by dipeptidyl peptidase-4 (DPP-4)” value is on record as “rapidly degraded”.
